The values below come from ChEMBL document CHEMBL4052833, “Design, Synthesis, and Biological Activity of New N-(Phenylmethyl)-benzoxazol-2-thiones as Macrophage Migration Inhibitory Factor (MIF) Antagonists: Efficacies in Experimental Pulmonary Hypertension” (J Med Chem, 2018).

≈ marks a conversion by molar mass, not a printed value. Calls of active or inactive are those of the source. No cut-off for these calls is given here.

Series [1] concerns DU-145. In words: Inhibition of cell survival in MIF dependent human DU145 cells at 100 uM after 24 hrs by MTT assay. Conditions: for inhibition at 100 µM: DU-145, 24 h. It is filed as functional. The essentials:
(§1)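 DU-145 (RPMI) or iPAH endothelial cells (MCDB131) grown 24 h with 10% FCS, washed, then exposed 24 h serum-free to 10, 50 or 100 µM compound. MTT 5 mg/mL added for 6 h, medium removed, DMSO added, absorbance read at 590 nm.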

In series [2] the target is T1, Macrophage migration inhibitory factor (Homo sapiens, UniProt P14174).
T1 sequence (P14174 whole entry): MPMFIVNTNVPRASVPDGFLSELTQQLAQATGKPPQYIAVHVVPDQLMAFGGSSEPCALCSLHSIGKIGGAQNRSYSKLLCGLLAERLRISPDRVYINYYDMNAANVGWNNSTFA
The series is described as follows: Inhibition of recombinant human MIF tautomerase activity using 4-HPP as substrate preincubated for 15 mins followed by substrate addition measured after 360 secs. The essentials:
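Recombinant human MIF (100 nM) preincubated 15 min with 8 inhibitor concentrations, 0–10 µM; 4-HPP substrate, pre-equilibrated overnight at 4°C in 50 mM ammonium acetate, added in 0.435 M boric acid pH 6.6 at room temperature. Absorbance increase at 305 nm followed over 0–360 s; Ki determined; at least 3 independent replicates.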

Series [3] relates to Rattus norvegicus. The series is described as follows: Cardioprotective activity in MCT-induced pulmonary hypertension Wistar rat model assessed as reversal of increased collagen fibers in endomysium at 30 mg/kg/day administered via oral gavage for 2 weeks starting from 2 weeks post MCT challenge measured post last dose by picrosirius red staining-based assay. Format: functional, organism-based. The essentials: (§2)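 Monocrotaline rat model as above (60 mg/kg s.c.; daily gavage 30 mg/kg/day for 2 weeks starting 2 weeks post-MCT, DMSO/propylene glycol/saline vehicle). Heart sections deparaffinized and stained with Picrosirius red for collagen; collagen area fraction scored in right and left ventricle myocardium against control rats.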

In series [4] the test system is DU-145. The series is described as follows: Induction of apoptosis in human DU145 cells assessed as necrotic cells at 100 uM by Annexin V-FITC-staining based FACS analysis (reference value: 0.22%). Format: functional.
Series [5] has as its system Rattus norvegicus. The series is described as follows: Toxicity in MCT-induced pulmonary hypertension Wistar rat model assessed as change in systemic blood pressure at 30 mg/kg/day administered via oral gavage for 2 weeks starting from 2 weeks post MCT challenge. Format: organism-based. Conditions: in vivo, 336 h. The essentials:
(§3)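 Young male Wistar rats (100 g) given single subcutaneous monocrotaline 60 mg/kg; from 2 weeks later, dosed daily by gavage for 2 weeks at 30 mg.kg.day-1 in 33% DMSO in propylene glycol:saline (68:32), or vehicle alone. Under isoflurane, jugular catheter advanced into pulmonary artery for pressure; cardiac output by thermodilution; RV hypertrophy as Fulton index.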

Series [6] relates to DU-145. In words: Induction of apoptosis in human DU145 cells assessed as increase in caspase 3/7 activity after 24 hrs by fluorescence based assay. Format: functional, cell-based. The gist of the method: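 DU-145 cells exposed to increasing doses for 24 h; caspase-3/7 activity measured by fluorogenic Apo-ONE read-out.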
The subject of series [7] is DU-145. The series is described as follows: Induction of apoptosis in human DU145 cells assessed as early apoptotic cells at 100 uM by Annexin V-FITC-staining based FACS analysis (reference value: 2.5%). Format: functional.
Series [8] deals with Rattus norvegicus. The series is described as follows: Anti-hypertensive activity in MCT-induced pulmonary hypertension Wistar rat model assessed as reduction in right ventricular hypertrophy at 30 mg/kg/day administered via oral gavage for 2 weeks starting from 2 weeks post MCT challenge measured post last dose. It is filed as functional, organism-based. The gist of the method: as §3

The test system of series [9] is DU-145. The series is described as follows: Induction of apoptosis in human DU145 cells assessed as late apoptotic cells at 100 uM by Annexin V-FITC-staining based FACS analysis (reference value: 2.34%). It is filed as functional.
Series [10] deals with DU-145. In words: Induction of apoptosis in human DU145 cells at 100 uM by TUNEL assay. It is filed as functional, cell-based.
Series [11] is described as follows: Inhibition of cell survival in idiopathic pulmonary arterial hypertension patient derived primary pulmonary endothelial cells at 100 uM after 24 hrs by MTT assay. Format: functional. Conditions: Homo sapiens. The gist of the method:
as §1

In series [12] the test system is DU-145. In words: Induction of apoptosis in human DU145 cells assessed as viable cells at 100 uM by Annexin V-FITC-staining based FACS analysis (reference value: 94.9%). Format: functional. Conditions: read-out: Activity.
Series [13] concerns Rattus norvegicus. In words: Toxicity in MCT-induced pulmonary hypertension Wistar rat model assessed as change in body weight at 30 mg/kg/day administered via oral gavage for 2 weeks starting from 2 weeks post MCT challenge. Format: organism-based. Conditions: in vivo, 336 h. The gist of the method:
as §3

Series [14] has as its system Rattus norvegicus. The series is described as follows: Anti-hypertensive activity in MCT-induced pulmonary hypertension Wistar rat model at 30 mg/kg/day administered via oral gavage for 2 weeks starting from 2 weeks post MCT challenge. Format: functional, organism-based. The essentials: as §3
The target in series [15] is T2, Macrophage migration inhibitory factor (Homo sapiens) (UniProt P14174).
T2 sequence (whole entry): T1 sequence (P14174 whole entry)
In words: Inhibition of recombinant human MIF-induced ERK phosphorylation in idiopathic pulmonary arterial hypertension patient derived primary pulmonary endothelial cells by Western blot analysis. The gist of the method: (§4)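 iPAH-derived pulmonary endothelial cells stimulated with 50 ng/mL recombinant MIF (endotoxin <0.07 EU/µg) with increasing antagonist doses; lysed and sonicated in RIPA with protease/phosphatase inhibitors, 30 µg protein immunoblotted for pAKT/AKT and pERK1/2/ERK.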

In series [16] the test system is Rattus norvegicus. In words: Cardiotoxicity in MCT-induced pulmonary hypertension Wistar rat model assessed as induction of cardiac fibrosis at 30 mg/kg/day administered via oral gavage for 2 weeks starting from 2 weeks post MCT challenge measured post last dose by picrosirius red staining based assay. It is filed as toxicity, organism-based. Conditions: in vivo, 336 h. The essentials: as §2

The subject of series [17] is Rattus norvegicus. The series is described as follows: Cardiotoxicity in MCT-induced pulmonary hypertension Wistar rat model assessed as effect on collagen area fraction in left ventricle at 30 mg/kg/day administered via oral gavage for 2 weeks starting from 2 weeks post MCT challenge measured post last dose by picrosirius red staining based assay. Format: toxicity, organism-based. Conditions: in vivo, 336 h. The essentials: as §2

Series [18] relates to DU-145. The series is described as follows: Antiproliferative activity against human DU145 cells by BrdU-incorporation based time-resolved fluorescence analysis.
The nature of series [19]: Aqueous solubility in pH 7.4 PBS buffer at […] after 24 hrs. It is filed as physicochemical.
Series [20] concerns DU-145. In words: Inhibition of cell survival in MIF dependent human DU145 cells after 24 hrs by MTT assay. Conditions: DU-145, 24 h. It is filed as functional, cell-based. The gist of the method: as §1
Series [21] relates to Rattus norvegicus. In words: Toxicity in MCT-induced pulmonary hypertension Wistar rat model assessed as change in heart rate at 30 mg/kg/day administered via oral gavage for 2 weeks starting from 2 weeks post MCT challenge. Conditions: in vivo, 336 h. Format: organism-based. The essentials:
as §3

Series [22] relates to Rattus norvegicus. The series is described as follows: Anti-hypertensive activity in MCT-induced pulmonary hypertension Wistar rat model assessed as reduction in mean pulmonary artery pressure at 30 mg/kg/day administered via oral gavage for 2 weeks starting from 2 weeks post MCT challenge measured post last dose. Format: functional, organism-based. The gist of the method:
as §3

Series [23] has as its target T2, Macrophage migration inhibitory factor (Homo sapiens). The series is described as follows: Inhibition of recombinant human MIF-induced AKT phosphorylation in idiopathic pulmonary arterial hypertension patient derived primary pulmonary endothelial cells by Western blot analysis. The gist of the method:
as §4

Turning to `S=c1oc2ccccc2n1Cc1ccccc1`, the inhibition result in series [1] was “inactive”.
As to `Cc1ccc2oc(=S)n(Cc3ccc(F)cc3)c2c1`, the inhibition at 100 µM in series [1] stood at 25%.
In the case of `Cc1ccc2oc(=S)n(Cc3ccccc3O)c2c1`, the inhibition entry in series [1] is “inactive”.
Consider `Cc1ccc2oc(=S)n(Cc3ccc(F)c(O)c3)c2c1`, for which the inhibitory constant (Ki) in [2] was 2000 to 5000 nM. Further, the inhibition at 100 µM in series [1] amounted to 31%.
For the molecule `Cc1ccc2oc(=S)n(Cc3cccc([N+](=O)[O-])c3)c2c1`, 100 µM produced 24% inhibition in series [1].
Turning to `Cc1ccc2oc(=S)n(Cc3ccccc3C)c2c1`, the inhibition entry in series [1] is “inactive”.
In [1], `COc1cccc(Cn2c(=S)oc3ccc(C)cc32)c1` had an inhibition at 100 µM of 47%.
For the molecule `Oc1cc(Cn2c(=S)oc3ccc(C(F)(F)F)cc32)ccc1F`, the outcome in [3], in [8], in series [10], in series [14] and in [22] was Active. The Activity is 20.8% in series [4]; “Non-Toxic” in series [5]; “Dose-dependent effect” in [6]; 16.7% in series [7]; 14.5% in series [9]; “Non-Toxic” in [13]. The Activity entry is “Non-Toxic” in series [16], “Non-Toxic” in series [17], “Dose-dependent effect” in series [18] and “Non-Toxic” in [21]. In addition, the inhibition at 100 µM amounted to 70% in series [11] and 84% in [1]. The viability at 100 µM in series [12] was determined as 47.9%. For the same molecule, the inhibition result in series [15] and in [23] was “Dose-dependent effect” in each case. The molecule also showed a solubility at 24 h in series [19] of 3 to 4 µM (≈ 1.03 to 1.37 µg/mL). Moreover, in series [20], the EC50 stood at 60500 nM. In [2], the inhibition constant Ki fell in the range of 300 to 1000 nM.
In the case of `Cc1ccc2oc(=S)n(Cc3ccc([N+](=O)[O-])cc3)c2c1`, in series [1], testing at 100 µM gave an inhibition of 13%.
Same read-out and setting: in the case of `Cc1ccc2oc(=S)n(Cc3ccc(Cl)cc3)c2c1` it was 22%; in that of `FC(F)(F)c1ccc2oc(=S)n(Cc3ccccc3)c2c1`, 48%.
As for `CC(C)c1ccc2oc(=S)n(Cc3ccccc3)c2c1`, the Ki in [2] is 1000 to 3000 nM. The inhibition entry in series [1] is “inactive”.
Turning to `CC(C)(C)c1ccc2oc(=S)n(Cc3ccccc3)c2c1`, in [1], the inhibition entry was “inactive”.
On to `Cc1ccc2oc(=S)n(Cc3cccc(O)c3)c2c1`, for which the inhibition constant (Ki) in [2] was in the range of 100 to 600 nM. For the same molecule, the inhibition at 100 µM in series [1] worked out at 46%.
For `Cc1ccc2oc(=S)n(Cc3ccccc3Cl)c2c1`, the inhibition result in [1] was “inactive”.
In series [1], `COc1ccccc1Cn1c(=S)oc2ccc(C)cc21` had an inhibition at 100 µM of 29%.
As to `Cc1ccc2oc(=O)n(Cc3ccccc3)c2c1`, the inhibition entry in series [1] is “inactive”.
In turn, `S=c1oc2ccc(Cl)cc2n1Cc1ccccc1` showed an inhibition at 100 µM in series [1] of 34%.
`Cc1ccc2oc(=S)n(Cc3ccccc3)c2c1`: the Ki in series [2] was 1000 to 3000 nM. The same molecule displayed an inhibition at 100 µM in [1] of 36%.
Turning to `COc1ccc2oc(=S)n(Cc3cccc(O)c3)c2c1`, in series [1], the inhibition at 100 µM came to 16%.
Still for that read-out and setting: under `Cc1ccc2oc(=S)n(Cc3ccccc3F)c2c1` stands 28%.
`Cc1ccc2oc(=S)n(Cc3ccccc3[N+](=O)[O-])c2c1` returned an inhibition at 100 µM in series [1] of 14%.
As to `Cc1cccc2oc(=S)n(Cc3ccccc3)c12`, the inhibition entry in [1] was “inactive”.
Take `Fc1ccc2oc(=S)n(Cc3ccccc3)c2c1`: 100 µM produced 31% inhibition in series [1].
The same measure, in the same setting: under `COc1ccc(Cn2c(=S)oc3ccc(C)cc32)cc1` stands 36%; under `COC(=O)CC1CC(c2ccc(O)cc2)=NO1` (configuration not stated), 8%.
Consider `O=c1oc2ccc(C(F)(F)F)cc2n1Cc1ccc(F)c(O)c1`, for which the inhibition entry in series [1] was “inactive”.
Same read-out and setting: in the case of `Cc1ccc(Cn2c(=S)oc3ccc(C)cc32)cc1` it was “inactive”.
The molecule `Cc1cccc(Cn2c(=S)oc3ccc(C)cc32)c1` yielded an inhibition at 100 µM in series [1] of 32%.
Still for that read-out and setting: under `Cc1ccc2c(c1)oc(=S)n2Cc1ccccc1` stands 24%; under `Cc1ccc2oc(=S)n(Cc3cccc(F)c3)c2c1`, 46%.
